Results from different studies.
Lines come from different studies, so protocols differ.

SMILES | test | system | setting | quantity | value
OCc1ccc(-c2nn(Cc3ccccc3)c3ccccc23)o1 |  | male CD-1 mouse, plasma | intraperitoneal, 30 mg/kg | half-life | 1.3 h
Cc1nc2ccc(OCc3ccc(C(F)(F)F)cc3)cc2[nH]1 |  | male BALB/c mouse, brain | intravenous, 1 mg/kg, 3 h | concentration | 402 ng/g
Cc1ccccc1CN1C(=O)C2=C(CCN(Cc3ccccc3)C2)N2CCN=C12 | potentiometric | water |  | logP | 3.09
CC(C)n1ncc2c(C(=O)NCC3(C)CNC3)cc(C3CC3)nc21 |  | female BALB/c mouse, plasma | intraperitoneal, 50 mg/kg, 2 h | concentration | 2230 ng/mL
NCc1cc2c(cc1F)C(=O)N(C1CCC(=O)NC1=O)C2 (stereo not drawn) |  | male CD-1 mouse, plasma | intravenous, 1 mg/kg, 30 min | concentration | 33.2 ng/mL
CN(C)C(=O)c1cc2cnc(Nc3ccc(-c4ccc5c(=O)cc(N6CCOCC6)oc5c4)cc3)nc2n1C1CCCC1.Cl |  | BALB/c mouse, plasma | oral, 20 mg/kg | half-life | 4.6 h
Cc1cccc(CNC(=O)c2cn(CCNC(=O)c3ccccc3Sc3c([N+](=O)[O-])ncn3C)c3cc4c(cc3c2=O)OCO4)n1 | metabolic stability | cynomolgus monkey, blood | 1 µM, whole blood | half-life | 5.92 h
C=CC(=O)NC1CCN(c2ncc3ncnc(Nc4ccc(Oc5ccc6c(c5)ncn6C)c(C)c4)c3n2)CC1 |  |  | pH 7.4 | logP | 4.7
Cc1ccc2c(c1)C(=O)[C@]1(O)CCN(c3ccc4nc(C)ccc4c3)C1=N2 |  | mouse, brain | intraperitoneal, 10 mg/kg, 30 min, single dose | concentration | 1000 nM
Cc1cc2c(C(=O)O)cccc2n1-c1nc2c(c(NCc3ccccc3)n1)CCCN2 | metabolic stability | dog, liver microsomes | 1 µM, pH 7.4 | microsomal CLint | 1.15 µL/min/mg
NCc1ccc(-c2nn(Cc3ccccc3)c3ccccc23)o1 |  | male CD-1 mouse, plasma | intravenous, 5 mg/kg | half-life | 1.08 h
Cc1nsc(-c2nnc3n2CCN(C(=O)c2ccc(F)cc2)[C@@H]3C)n1 |  |  |  | logP | 1.5
O=C(O)CC[C@H](NC(=O)N[C@@H](CCCCNC(=O)[C@H](Cc1ccc2ccccc2c1)NC(=O)[C@H]1CC[C@H](CNC(=O)CN2CCN(CC(=O)O)CCN(CC(=O)O)CCN(CC(=O)O)CC2)CC1)C(=O)O)C(=O)O | shake flask | water |  | logP | -1.01
CONC(=O)c1cccc2c1cc(C)n2-c1nc2c(c(NCc3ccccc3)n1)CCCN2 | metabolic stability | dog, liver microsomes | 1 µM, pH 7.4 | microsomal CLint | 84 µL/min/mg
O=C1CCC(N2Cc3cc(CO)c(F)cc3C2=O)C(=O)N1 (stereo not drawn) |  | male CD-1 mouse, plasma | intravenous, 1 mg/kg, 1.02 min | concentration | 1790 ng/mL
